Assay outcomes as filed in PubChem.
Sampled rows, rich in hits. Any-hit rate of the full collection: about 2.4%.
NPY1 pot ag: human NPY-Y1 potentiation or agonism, primary screen | P25929 | NPY-Y1 expressing cells, potentiator/agonist activation | activation, % at 3.6 µM | hit rate 0.37% among 220,000; in the data active means activation above about 33%, passing the limit was not always enough;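 further: cells stimulated with NPY at EC10 then isoproterenol at EC100; 0% = low agonist plus stimulus and 100% = saturating agonist plus stimulus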
Target sequence (P25929 whole entry, looked up): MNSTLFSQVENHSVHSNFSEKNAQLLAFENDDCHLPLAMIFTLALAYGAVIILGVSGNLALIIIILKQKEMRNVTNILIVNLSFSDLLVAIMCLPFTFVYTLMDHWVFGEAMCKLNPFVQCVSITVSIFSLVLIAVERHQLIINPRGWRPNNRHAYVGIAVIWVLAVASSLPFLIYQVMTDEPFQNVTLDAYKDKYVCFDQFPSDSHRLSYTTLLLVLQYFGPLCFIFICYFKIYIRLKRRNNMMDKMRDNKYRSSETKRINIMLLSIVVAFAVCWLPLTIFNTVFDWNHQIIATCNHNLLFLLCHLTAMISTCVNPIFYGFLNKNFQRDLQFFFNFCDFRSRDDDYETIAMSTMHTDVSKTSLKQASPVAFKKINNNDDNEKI
NPY2 pot ag: human NPY-Y2 potentiation or agonism, primary screen; P49146; cells expressing NPY-Y2, potentiator/agonist read-out; activation, % at 3.6 µM; hit rate 0.45% among 220,000; in the data active means activation above about 27%;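 further: cells stimulated with NPY near EC25 plus isoproterenol at EC100; 0% = vehicle plus submaximal agonist and 100% = vehicle plus saturating agonist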
Target sequence (P49146 whole entry, looked up): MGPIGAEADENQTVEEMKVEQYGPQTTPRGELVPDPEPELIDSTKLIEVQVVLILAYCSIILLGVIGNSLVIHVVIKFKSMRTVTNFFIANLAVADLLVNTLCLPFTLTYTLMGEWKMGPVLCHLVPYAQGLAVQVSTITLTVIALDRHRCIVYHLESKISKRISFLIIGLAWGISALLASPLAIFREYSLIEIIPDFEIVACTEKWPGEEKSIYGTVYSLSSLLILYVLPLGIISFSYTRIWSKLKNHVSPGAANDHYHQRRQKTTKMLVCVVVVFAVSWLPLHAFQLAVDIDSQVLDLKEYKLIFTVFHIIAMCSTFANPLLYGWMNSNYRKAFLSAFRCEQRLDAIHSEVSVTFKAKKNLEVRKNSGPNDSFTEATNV
S1P4 antag: antagonists of human S1P4 receptor. O95977. S1P4-expressing cells, antagonist mode, reporter read-out. inhibition, % at 4.98 µM. hit rate 0.26% among 220,000; in the data active means inhibition above about 29%;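 further: 0% = wells stimulated with agonist and 100% = vehicle wells without agonist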
S1P4 ag: agonists of human S1P4 receptor. activation, % at 4.98 µM. hit rate 0.35% among 220,000. O95977. S1P4-expressing cell line, agonist reporter assay. AID 1509; in the data active means activation above about 11%;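 further: 0% = DMSO vehicle and 100% = reference agonist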
NPY-Y2 antag: blocks the human neuropeptide Y Y2 receptor; NPY-Y2 expressing cells, antagonist mode; inhibition, % at 2.7 µM; hit rate 0.99% among 140,000; AID 793; in the data active means inhibition above about 17%;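 further: 0% = vehicle with agonist challenge and 100% = reference antagonist with challenge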
NPY Y1 blocker: blocks the human neuropeptide Y Y1 receptor | AID 1040 | hit rate 1% among 200,000 | P25929 | inhibition, % at 3.6 µM | HEK293-CNG Y1 cells, membrane potential fluorescence; NPY at EC95, then isoproterenol;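 active means inhibition above the campaign mean inhibition of all tested compounds plus 3 SD, cut at about 20% in these data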;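 further: 0% = DMSO wells given NPY plus isoproterenol and 100% = isoproterenol alone without NPY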
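material = HEK293 cells with Y1 receptor plus CNG channel | also added = NPY 25 nM then isoproterenol 1 µM plus Ro 20-1724 25 µM | schedule = dye 3 h, compound 60 min room temperature, stimulation 45 min | measured by = membrane potential fluorescence | benchmarks = high control isoproterenol alone, low control NPY with isoproterenol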
NPY-Y2 confirm: human NPY-Y2 potentiation or agonism, confirmation. shares compounds with NPY2 pot ag. cell-based NPY-Y2 potentiator/agonist assay. activation, % at 3.6 µM. hit rate 20% among 450; in the data active means activation above about 33%
NPY-Y1 counter: potentiates or activates NPY-Y1, counter-screen for NPY-Y2 hits; AID 1651; shares compounds with NPY2 pot ag; activation, % at 3.6 µM; Y1 HEK293-CNG cells, membrane potential fluorescence; hit rate 20% among 450; in the data active means activation above about 45%;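 further: cells stimulated with submaximal NPY then isoproterenol with phosphodiesterase inhibitor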
NPY-Y1 ag 2: human NPY-Y1 agonism as NPY-Y2 potentiator counter-screen; AID 1702; HEK293 Y1-CNGC, membrane potential fluorescence; activation, % at 3.6 µM; hit rate 37% among 450; shares compounds with NPY2 pot ag;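 active means activation above the mean of DMSO-only control wells plus 3 SD, cut at about 18% in these data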;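 further: cells stimulated with 1 µM isoproterenol plus the PDE inhibitor Ro 20-1724; 0% = isoproterenol with DMSO and no NPY and 100% = 40 nM NPY; Y1 agonists lower the membrane potential dye signal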
CNGC inhibitor: counter-screen for NPY-Y2 potentiators: inhibitors of CNG channel activity; AID 1703; HEK293-CNG parental, isoproterenol cAMP, membrane potential fluorescence; hit rate 32% among 450; shares compounds with NPY2 pot ag; inhibition, % at 3.6 µM;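 active means inhibition above the control-well mean plus 3 SD of those wells, cut at about 22% in these data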;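 further: 0% = DMSO with isoproterenol and 100% = DMSO without isoproterenol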
NPY-Y2 ag 2: counter-screen for NPY-Y2 potentiators: agonists of human NPY-Y2; shares compounds with NPY2 pot ag; HEK293 Y2/CNGC cells, membrane potential fluorescence, agonist mode; activation, % at 3.6 µM; hit rate 56% among 450; AID 1710;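 active means activation above the mean of solvent-only control wells plus 3 SD, cut at about 10% in these data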;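 further: cells stimulated by isoproterenol with no NPY added so direct agonism is tested; 0% = DMSO with isoproterenol alone and 100% = NPY at EC100 plus isoproterenol; agonism lowers probe fluorescence through less cAMP and CNG channel opening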
* hit, by the source's call; nt = not tested or not shown.

SMILES | NPY1 pot ag | NPY2 pot ag | S1P4 antag | S1P4 ag | NPY-Y2 antag | NPY Y1 blocker | NPY-Y2 confirm | NPY-Y1 counter | NPY-Y1 ag 2 | CNGC inhibitor | NPY-Y2 ag 2
Cc1cc(C)c2sc(N(CCCN(C)C)C(=O)c3ccc(Br)s3)nc2c1 | 15 | 37* | -28 | -1 | nt | 15 | 74* | 88* | 67* | 75* | 81*
O=S(=O)(Nc1cccc2ccccc12)c1cccc2nonc12 | 19 | 63* | 12 | -1 | nt | nt | -1 | 6 | -3 | -3 | -2
COc1ccc(NS(=O)(=O)c2cnc[nH]2)cc1 | -3 | 30* | 4 | 0 | nt | 0 | 4 | 11 | -4 | 2 | 8
O=C(N/N=C\c1ccc(Cl)cc1)C1=NOC2COC3(CCN(c4ccc([N+](=O)[O-])cc4)CC3)OCC12 (centres undefined) | 13 | 45* | -3 | 1 | nt | nt | 10 | -13 | 16 | 8 | 27*
CNC(=O)C(=O)Nc1nc(C23CC4CC(CC(C4)C2)C3)cs1 | -4 | 0 | -7 | 1 | nt | 6 | nt | nt | nt | nt | nt
COc1ccc(S(=O)(=O)n2nc(-c3cc(OC)c(OC)c(OC)c3)cc2N)cc1OC | -3 | -2 | 1 | -1 | 4 | -3 | nt | nt | nt | nt | nt
COc1ccc(-c2cc(C(=O)N/N=C/c3ccc4c(c3)OCO4)c3ccccc3n2)c(OC)c1 | -25 | -15 | -5 | 0 | 5 | 4 | nt | nt | nt | nt | nt
O=C1CCC(/C=C/c2ccccc2)=NN1Cc1ccc(F)cc1 | -12 | -19 | -8 | 2 | nt | 15 | nt | nt | nt | nt | nt
Cc1cc(C)nc(N2CCC(C(=O)NNC(=O)Cc3ccccc3)CC2)n1 | -5 | -12 | 3 | -1 | nt | nt | nt | nt | nt | nt | nt
COc1ccc(C(=O)NCC(=O)OCC(=O)Nc2ccc(C)c(S(=O)(=O)N(C)C)c2)cc1OC | 2 | -17 | 5 | 2 | nt | nt | nt | nt | nt | nt | nt
COC(=O)CCSc1cc(NCCOC(C)=O)c([N+](=O)[O-])c2nonc12 | -7 | 43* | -14 | 0 | 0 | -7 | -2 | -3 | -6 | 4 | -3
CNc1nc(N)c(C(=O)C23CC4CC(CC(C4)C2)C3)s1 | 27 | 31* | 5 | 0 | nt | -6 | 11 | 17 | 14 | 12 | 2
CCN(CC(=O)NC(C)(C)C)C(=O)C(c1ccccc1)c1ccccc1 | 1 | -5 | 0 | 1 | nt | 3 | nt | nt | nt | nt | nt
CCOc1ccc(CCNC(=O)COC(=O)c2ccc(OC)c(OC)c2OC)cc1OCC | -14 | -6 | -11 | 1 | nt | 2 | nt | nt | nt | nt | nt
CCn1c(=NC(=O)CSC(C)=O)sc2cc(OC)ccc21 | 46 | 34* | 0 | -2 | -8 | -9 | 23 | 28 | 43* | 29* | 41*
Cc1cc(Cl)ccc1Oc1ccccc1C(=O)CC#N | 18 | 5 | -8 | 3 | nt | 11 | nt | nt | nt | nt | nt
Brc1cccc(CNc2nc3ccccc3n2CCN2CCCCC2)c1 | 0 | -11 | 8 | 1 | nt | nt | nt | nt | nt | nt | nt
N#Cc1c(-c2ccc(F)cc2)cc(-c2ccccc2)nc1SCC(=O)NCC(=O)O | 15 | 71* | 5 | 1 | nt | nt | -7 | -2 | -5 | -11 | 2
CC(C)OC(=O)C(C)Nc1n[nH]c(=S)[nH]c1=O (centres undefined) | 3 | 73* | -11 | -1 | nt | 2 | 1 | -2 | 10 | -1 | 11*
CN(C)CCNC(=O)CNC(=S)N(CCCN1CCOCC1)Cc1cccs1 | -7 | -5 | -33 | 1 | nt | 4 | nt | nt | nt | nt | nt
CC(=O)C(=Nc1ccc(Cl)cc1Cl)NNc1cccc(Cl)c1 | 39 | 33* | -7 | -6 | -9 | -7 | 16 | 8 | 7 | 9 | 28*
O=C(/C=C/c1ccc([N+](=O)[O-])cc1)NCCc1ccc(F)cc1 | 9 | 46* | -20 | -1 | nt | 2 | 0 | -2 | -5 | -1 | 9
CCOc1ccc(N2C(=O)C3ON(C)C(c4ccc([N+](=O)[O-])cc4)C3C2=O)cc1 (centres undefined) | 3 | -16 | -1 | 0 | nt | nt | nt | nt | nt | nt | nt
O=C(CC1C(=O)NCCN1C(=O)Nc1ccc(Cl)cc1)Nc1ccc(F)cc1 (centres undefined) | 34 | 29* | 2 | 2 | nt | -6 | 55* | 75* | 58* | 57* | 50*
Nc1nc(COc2ccccc2C=O)nc(Nc2ccccc2)n1 | 10 | 13 | 0 | 0 | nt | nt | nt | nt | nt | nt | nt
SMILES | NPY1 pot ag | NPY2 pot ag | S1P4 antag | S1P4 ag | NPY-Y2 antag | NPY Y1 blocker | NPY-Y2 confirm | NPY-Y1 counter | NPY-Y1 ag 2 | CNGC inhibitor | NPY-Y2 ag 2
Cc1ccc(C)c(NC(=S)NCc2ccc3c(c2)OCO3)c1 | -15 | -23 | -4 | 3 | 11 | 8 | nt | nt | nt | nt | nt
CCCn1c(CCC(=O)O)nc2cc(S(N)(=O)=O)ccc21 | 7 | 104* | 0 | -1 | nt | nt | -3 | -2 | -16 | 0 | -11
COCCn1c(C(=O)N2CCCC2)cc2c1C[C@H]1CN(C(=O)c3ccccc3)[C@@](Cc3ccc(F)cc3)(C(=O)OC)[C@@H]21 | -32 | 1 | 15 | 0 | 11 | 14 | nt | nt | nt | nt | nt
CC(=O)C1=C(C)N(CC2CC2)C(=O)N[C@H]1c1ccc(Br)cc1 | -13 | -2 | 0 | 1 | 1 | -3 | nt | nt | nt | nt | nt
COc1cccc(NC(=O)CN(C)C(C)C(=O)Nc2cc([N+](=O)[O-])ccc2Cl)c1 (centres undefined) | -27 | -11 | -7 | 1 | nt | 1 | nt | nt | nt | nt | nt
Clc1ccc(-c2csc(Nc3cccnc3)n2)cc1 | 16 | 24 | 3 | 2 | nt | nt | nt | nt | nt | nt | nt
Cc1ccccc1OCC(O)CN1CCC(C)CC1 (centres undefined) | 31 | 37* | 1 | -1 | nt | -4 | 21 | 34 | 19* | 3 | 42*
COc1ccc(NC(=O)c2c(OC)cccc2OC)c(OC)c1 | 1 | 28* | -10 | 2 | -1 | 0 | 9 | 10 | 14 | 13 | 17*
COc1ccc(Cn2cccc(NC(=O)Nc3cccc(OC)c3)c2=O)cc1 | 7 | 9 | -14 | 0 | nt | nt | nt | nt | nt | nt | nt
Nn1cc(-c2ccccc2)nc1SCC(=O)NCCc1ccccc1 | -10 | -9 | 22 | -2 | nt | -5 | nt | nt | nt | nt | nt
OC(COc1ccc(-c2ccccc2)cc1)CN1CCOCC1 (centres undefined) | 10 | 56* | -6 | 0 | nt | 3 | -5 | -11 | 3 | 2 | 2
CCN(CC)S(=O)(=O)c1ccc(/C=C/C(=O)OCC(=O)N(C(C)C)C(C)C)cc1 | -2 | 47* | -1 | 0 | nt | -1 | -1 | 9 | -8 | 7 | 6
CC(C)NC(=S)N=Nc1c(O)[nH]c2ccc([N+](=O)[O-])cc12 | 23 | 35* | -11 | 1 | nt | -1 | 17 | 29 | 19* | 17 | 22*
